Measured values reported in ChEMBL document CHEMBL1157333, “Cytotoxic dihydroagarofuranoid sesquiterpenes from the stem of Microtropis fokienensis” (J Nat Prod, 2006).
≈ marks a conversion by molar mass, not a printed value.

Experiments:
HT-29 = assay: Cytotoxicity against human HT29 cells after 6 days by MTT assay; format: functional, cell-based; settings: HT-29, 144 h
How it was run: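 Human colon carcinoma cells from ATCC kept in RPMI 1640 with 10% heat-inactivated FCS at 37 °C, 5% CO2. Plated at 1000 cells/well and exposed 6 days to eight concentrations spanning a 128-fold range, in triplicate, in 0.5% DMSO. Then 1 mg/mL MTT added for 5 h at 37 °C, formazan dissolved in DMSO, read at 540 nm. IC50 is 50% absorbance reduction versus untreated cells. Three repeats.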

P388 = assay: Cytotoxicity against mouse P388 cells after 3 days by MTT assay; format: functional, cell-based; settings: P388, 72 h
How it was run: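 Mouse lymphocytic leukemia cells grown in Fisher's medium with 10% heat-inactivated FCS at 37 °C, 5% CO2. Seeded at 1500 cells/well in 200 µL cultures, then given compounds in 0.5% DMSO at eight concentrations in triplicate for 3 days. MTT added, formazan dissolved in DMSO and read at 540 nm. IC50 is the concentration giving 50% absorbance reduction versus untreated cells. Assays repeated three times.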

Q: How did the IC50 (HT-29) turn out when `CC(=O)O[C@@H]1[C@H]2C[C@H](OC(=O)c3ccccc3)[C@]3(COC(=O)CC(C)C)[C@@H](OC(C)=O)[C@@H](OC(=O)c4ccccc4)C[C@@H](C)[C@@]13OC2(C)C` was run?
A: 0.082 µg/mL (≈ 0.121 µM)

Q: And the IC50 (P388)?
A: 0.051 µg/mL (≈ 0.0751 µM)

Q: `CC(=O)O[C@H]1CC[C@@H](C)[C@]23OC(C)(C)[C@H](C[C@H](OC(=O)c4ccccc4)[C@]12COC(=O)c1ccccc1)[C@H]3OC(C)=O` was tested. Which IC50 (HT-29) did it give?
A: 0.071 µg/mL (≈ 0.123 µM)

Q: What about the IC50 (P388) of the same compound?
A: 0.043 µg/mL (≈ 0.0743 µM)

Q: With `CC(=O)O[C@@H]1[C@H]2C[C@H](OC(=O)c3ccccc3)[C@]3(COC(=O)c4ccccc4)[C@@H](OC(C)=O)[C@@H](OC(=O)c4ccccc4)C[C@@H](C)[C@@]13OC2(C)C` [FOKIENAGAROFURAN A] as the compound, how does the IC50 (HT-29) read?
A: 0.054 µg/mL (≈ 0.0773 µM)

Q: And the IC50 (P388)?
A: 0.032 µg/mL (≈ 0.0458 µM)

Q: For `CC(=O)O[C@H]1[C@@H](OC(=O)c2ccccc2)C[C@@H](C)[C@]23OC(C)(C)[C@H](C[C@H](OC(=O)c4ccccc4)[C@]12COC(=O)c1ccccc1)[C@H]3OC(=O)c1ccccc1` [FOKIENAGAROFURAN D], which IC50 (HT-29) is on record?
A: 0.058 µg/mL (≈ 0.0762 µM)

Q: And the IC50 (P388)?
A: 0.036 µg/mL (≈ 0.0473 µM)

Q: With `CO[C@H](C(=O)[C@@H](O)[C@@H](C)O)[C@@H]1Cc2cc3cc(O[C@H]4C[C@@H](O[C@@H]5C[C@@H](O)[C@H](O)[C@@H](C)O5)[C@H](O)[C@@H](C)O4)c(C)c(O)c3c(O)c2C(=O)[C@H]1O[C@H]1C[C@@H](O[C@@H]2C[C@@H](O)[C@@H](O[C@@H]3C[C@](C)(O)[C@H](O)[C@@H](C)O3)[C@@H](C)O2)[C@H](O)[C@@H](C)O1` [PLICAMYCIN] as the compound, how does the IC50 (HT-29) read?
A: 0.08 µg/mL (≈ 0.0737 µM)

Q: And the IC50 (P388)?
A: 0.06 µg/mL (≈ 0.0553 µM)
